{"source": "ChEMBL document CHEMBL1126990", "about": "“Design and synthesis of 18F-labeled neurotoxic analogs of MPTP” (J Med Chem, 1993)", "key": {"Mus musculus [1]": {"species": "Mus musculus", "assay": "Biodistribution of [18F]-radiolabeled compound in the mouse muscle after 90 minutes (average uptake in (%injected dose)/(% body weight)", "assay_type": "ADME, organism-based, Muscle tissue", "details": "in vivo, 1.5 h", "outline": "(§1)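 Adult male C57 Black mice (about 20 g), anesthetized with 1 mg sodium pentobarbital ip, given 0.1 mL (~0.05 mCi) tracer via tail vein. Killed by cervical dislocation at set times (5–90 min). Organs sampled, counted, weighed. Injected dose measured against weighed standards, minus residual tail activity. %id/g multiplied by body weight gives normalized uptake. Mean ± SD, N = 3 (N = 2 at 5 min).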"}, "Mus musculus [2]": {"species": "Mus musculus", "assay": "Biodistribution of [18F]-radiolabeled compound in the mouse intestine after 60 minutes (average uptake in (%injected dose)/(% body weight)", "assay_type": "ADME, organism-based", "details": "in vivo, 1 h", "outline": "as §1"}, "Mus musculus [3]": {"species": "Mus musculus", "assay": "Biodistribution of [18F]-radiolabeled compound in the mouse muscle after 30 minutes (average uptake in (%injected dose)/(% body weight)", "assay_type": "ADME, organism-based, Muscle tissue", "details": "in vivo, 0.5 h", "outline": "as §1"}, "Mus musculus [4]": {"species": "Mus musculus", "assay": "Biodistribution of [18F]-radiolabeled compound in the mouse blood after 30 minutes (average uptake in (%injected dose)/(% body weight)", "assay_type": "ADME, organism-based", "details": "in vivo, 0.5 h", "outline": "as §1"}, "Mus musculus [5]": {"species": "Mus musculus", "assay": "Biodistribution of [18F]-radiolabeled compound in the mouse liver after 5 minutes (average uptake in (%injected dose)/(% body weight)", "assay_type": "ADME, organism-based", "details": "in vivo", "outline": "as §1"}, "Mus musculus [6]": {"species": "Mus musculus", "assay": "Biodistribution of [18F]-radiolabeled compound in the mouse heart after 60 minutes (average uptake in (%injected dose)/(% body weight)", "assay_type": "ADME, organism-based", "details": "in vivo, 1 h", "outline": "as §1"}, "Mus musculus [7]": {"species": "Mus musculus", "assay": "Biodistribution of [18F]-radiolabeled compound in the mouse lung after 60 minutes (average uptake in (%injected dose)/(% body weight)", "assay_type": "ADME, organism-based", "details": "in vivo, 1 h", "outline": "as §1"}, "Mus musculus [8]": {"species": "Mus musculus", "assay": "Biodistribution of [18F]-radiolabeled compound in the mouse spleen after 90 minutes (average uptake in (%injected dose)/(% body weight)", "assay_type": "ADME, organism-based", "details": "in vivo, 1.5 h", "outline": "as §1"}, "Mus musculus [9]": {"species": "Mus musculus", "assay": "Biodistribution of [18F]-radiolabeled compound in the mouse brain after 90 minutes (average uptake in (%injected dose)/(% body weight)", "assay_type": "ADME, organism-based", "details": "in vivo, 1.5 h", "outline": "as §1"}, "Mus musculus [10]": {"species": "Mus musculus", "assay": "Biodistribution of [18F]-radiolabeled compound in the mouse brain after 30 minutes (average uptake in (%injected dose)/(% body weight)", "assay_type": "ADME, organism-based", "details": "in vivo, 0.5 h", "outline": "as §1"}, "Mus musculus [11]": {"species": "Mus musculus", "assay": "Biodistribution of [18F]-radiolabeled compound in the mouse brain after 15 minutes (average uptake in (%injected dose)/(% body weight)", "assay_type": "ADME, organism-based", "details": "in vivo, 0.25 h", "outline": "as §1"}, "Mus musculus [12]": {"species": "Mus musculus", "assay": "Biodistribution of [18F]-radiolabeled compound in the mouse liver after 90 minutes (average uptake in (%injected dose)/(% body weight)", "assay_type": "ADME, organism-based", "details": "in vivo, 1.5 h", "outline": "as §1"}, "Mus musculus [13]": {"species": "Mus musculus", "assay": "Biodistribution of [18F]-radiolabeled compound in the mouse bone after 60 minutes (average uptake in (%injected dose)/(% body weight)", "assay_type": "ADME, organism-based, Bone element", "details": "in vivo, 1 h", "outline": "as §1"}, "Mus musculus [14]": {"species": "Mus musculus", "assay": "Biodistribution of [18F]-radiolabeled compound in the mouse intestine after 5 minutes (average uptake in (%injected dose)/(% body weight)", "assay_type": "ADME, organism-based", "details": "in vivo", "outline": "as §1"}, "Mus musculus [15]": {"species": "Mus musculus", "assay": "Biodistribution of [18F]-radiolabeled compound in the mouse intestine after 90 minutes (average uptake in (%injected dose)/(% body weight)", "assay_type": "ADME, organism-based", "details": "in vivo, 1.5 h", "outline": "as §1"}, "Mus musculus [16]": {"species": "Mus musculus", "assay": "Biodistribution of [18F]-radiolabeled compound in the mouse heart after 15 minutes (average uptake in (%injected dose)/(% body weight)", "assay_type": "ADME, organism-based", "details": "in vivo, 0.25 h", "outline": "as §1"}, "Mus musculus [17]": {"species": "Mus musculus", "assay": "Biodistribution of [18F]-radiolabeled compound in the mouse bone after 15 minutes (average uptake in (%injected dose)/(% body weight)", "assay_type": "ADME, organism-based, Bone element", "details": "in vivo, 0.25 h", "outline": "as §1"}, "Rattus norvegicus": {"species": "Rattus norvegicus", "assay": "Maximal rate (Vmax) for oxidation by rat liver MAO (results are means of number of separate experiments, n=4) (*p<0.01)", "assay_type": "ADME", "outline": "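Rat liver MAO (crude P2 mitochondrial fraction from adult male Wistar rats, in pH 7.4 phosphate buffer) incubated with substrate at 30 μM to 5 mM; colorimetric detection of H2O2 formed. Blanks contained 0.1 mM pargyline. Vmax and Km from linear regression of Lineweaver-Burk plots; means ± SE of n separate experiments; ANOVA with post-hoc Scheffe test.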"}, "Mus musculus [18]": {"species": "Mus musculus", "assay": "Biodistribution of [18F]-radiolabeled compound in the mouse muscle after 60 minutes (average uptake in (%injected dose)/(% body weight)", "assay_type": "ADME, organism-based, Muscle tissue", "details": "in vivo, 1 h", "outline": "as §1"}, "Mus musculus [19]": {"species": "Mus musculus", "assay": "Biodistribution of [18F]-radiolabeled compound in the mouse brain after 5 minutes (average uptake in (%injected dose)/(% body weight)", "assay_type": "ADME, organism-based", "details": "in vivo", "outline": "as §1"}, "Mus musculus [20]": {"species": "Mus musculus", "assay": "Biodistribution of [18F]-radiolabeled compound in the mouse lung after 30 minutes (average uptake in (%injected dose)/(% body weight)", "assay_type": "ADME, organism-based", "details": "in vivo, 0.5 h", "outline": "as §1"}, "Mus musculus [21]": {"species": "Mus musculus", "assay": "Biodistribution of [18F]-radiolabeled compound in the mouse kidney after 30 minutes (average uptake in (%injected dose)/(% body weight)", "assay_type": "ADME, organism-based", "details": "in vivo, 0.5 h", "outline": "as §1"}, "Mus musculus [22]": {"species": "Mus musculus", "assay": "Biodistribution of [18F]-radiolabeled compound in the mouse bone after 90 minutes (average uptake in (%injected dose)/(% body weight)", "assay_type": "ADME, organism-based, Bone element", "details": "in vivo, 1.5 h", "outline": "as §1"}, "Mus musculus [23]": {"species": "Mus musculus", "assay": "Biodistribution of [18F]-radiolabeled compound in the mouse lung after 15 minutes (average uptake in (%injected dose)/(% body weight)", "assay_type": "ADME, organism-based", "details": "in vivo, 0.25 h", "outline": "as §1"}, "Mus musculus [24]": {"species": "Mus musculus", "assay": "Biodistribution of [18F]-radiolabeled compound in the mouse brain after 60 minutes (average uptake in (%injected dose)/(% body weight)", "assay_type": "ADME, organism-based", "details": "in vivo, 1 h", "outline": "as §1"}, "Mus musculus [25]": {"species": "Mus musculus", "assay": "Biodistribution of [18F]-radiolabeled compound in the mouse heart after 30 minutes (average uptake in (%injected dose)/(% body weight)", "assay_type": "ADME, organism-based", "details": "in vivo, 0.5 h", "outline": "as §1"}}, "data": [{"smiles": "CN1CC=C(c2ccccc2CF)CC1", "values": [{"measurement": "Time", "setting": "Mus musculus [1]", "result": 0.24, "unit": "min"}, {"measurement": "Time", "setting": "Mus musculus [2]", "result": 0.88, "unit": "min"}, {"measurement": "Time", "setting": "Mus musculus [3]", "result": 0.43, "unit": "min"}, {"measurement": "Time", "setting": "Mus musculus [4]", "result": 0.4, "unit": "min"}, {"measurement": "Time", "setting": "Mus musculus [5]", "result": 2.3, "unit": "min"}, {"measurement": "Time", "setting": "Mus musculus [6]", "result": 1.88, "unit": "min"}, {"measurement": "Time", "setting": "Mus musculus [7]", "result": 1.6, "unit": "min"}, {"measurement": "Time", "setting": "Mus musculus [8]", "result": 0.95, "unit": "min"}, {"measurement": "Time", "setting": "Mus musculus [9]", "result": 0.76, "unit": "min"}, {"measurement": "Time", "setting": "Mus musculus [10]", "result": 0.68, "unit": "min"}, {"measurement": "Time", "setting": "Mus musculus [11]", "result": 0.82, "unit": "min"}, {"measurement": "Time", "setting": "Mus musculus [12]", "result": 0.778, "unit": "min"}, {"measurement": "Time", "setting": "Mus musculus [13]", "result": 2.22, "unit": "min"}, {"measurement": "Time", "setting": "Mus musculus [14]", "result": 1.36, "unit": "min"}, {"measurement": "Time", "setting": "Mus musculus [15]", "result": 2.32, "unit": "min"}, {"measurement": "Time", "setting": "Mus musculus [16]", "result": 2.41, "unit": "min"}, {"measurement": "Time", "setting": "Mus musculus [17]", "result": 1.58, "unit": "min"}, {"measurement": "Vmax", "setting": "Rattus norvegicus", "result": "609 nM hr-1 (mg of protein)-1"}, {"measurement": "Time", "setting": "Mus musculus [18]", "result": 0.3, "unit": "min"}, {"measurement": "Time", "setting": "Mus musculus [19]", "result": 1.48, "unit": "min"}, {"measurement": "Time", "setting": "Mus musculus [20]", "result": 2.54, "unit": "min"}, {"measurement": "Time", "setting": "Mus musculus [21]", "result": 1.36, "unit": "min"}, {"measurement": "Time", "setting": "Mus musculus [22]", "result": 3.32, "unit": "min"}, {"measurement": "Time", "setting": "Mus musculus [23]", "result": 3.83, "unit": "min"}, {"measurement": "Time", "setting": "Mus musculus [24]", "result": 0.65, "unit": "min"}, {"measurement": "Time", "setting": "Mus musculus [25]", "result": 2.03, "unit": "min"}]}]}
